Results on 93 compounds are retold here after PubChem BioAssay AID822 (SRMLSC, 2007).

Activity calls are given as the source filed them.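 The calls were made as follows: active = half-maximal effective dose for blocking growth of human endothelial cells at most 100 µM; inactive = the rest.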

The test system of the experiment is HUVEC proliferation, viability ATP luminescence. The experiment can be described thus: growth suppression of umbilical vein endothelial cells – cell-based, HUVEC, ATP luminescence, dose response (AID 822).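 Also: cells exposed to compound for 72 h before the ATP read.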 The method, boiled down: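 Assay system: HUVEC primary endothelial cells, low passage (≤12) | Doses: 0.039–20 µM, 0.2% DMSO | Incubation: 72 h compound exposure at 37 °C | Detection: CellTiter-Glo ATP luminescence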
As for `O=C(Cn1c(=O)n(CCCC(=O)NC2CCCC2)c(=O)c2ccccc21)NCCC1=CCCCC1`, the 50% effective concentration (EC50) is 18.1 µM.

For the compound `CN1C[C@H](CNC(=O)OCc2ccccc2)C[C@@H]2c3cccc4c3c(cn4C)C[C@H]21`, the half-maximal effective concentration (EC50) is 8.44 µM. The result for `CN1CCN(c2ccc(NC(=O)c3cccc(OCc4ccccc4)c3)cc2)CC1` reads 11.4 µM; that for `Cc1cccc(NC(=O)Nc2cccc(Oc3c(F)c(F)c(F)c(F)c3F)c2)c1`, 15.3 µM. The result for `CC1(C)Cc2c(c(N3CCOCC3)nc3snc(N)c23)CO1` reads 11 µM; that for `COc1ccc(-c2ccc(C#N)c(SCC(=O)Nc3sc4c(c3C#N)CCC4)n2)cc1OC`, 4.67 µM; that for `COC(=O)c1c(NC(=O)c2ccco2)sc(C(=O)Nc2ccc(F)cc2)c1C`, 2.98 µM. Consider `Cc1ccccc1N1C(=O)CC(Sc2nnc(-c3ccccc3)o2)C1=O` (stereo not drawn), for which the EC50 is 15.2 µM. Turning to `CN1CCN(c2ccccc2NC(=O)c2ccc(-c3ccc(Cl)cc3Cl)o2)CC1`, the EC50 was 6.37 µM. For `O=C(Nc1ccc(Cl)cc1)N1CCCN(Cc2ccc(F)cc2)C1`, the EC50 is 12.6 µM. The result for `O=Cc1ccc(Sc2nnc(-c3ccccc3)o2)c([N+](=O)[O-])c1` reads 11.4 µM; that for `Cc1cc2c(cc1C)CSC(c1c(O)ccc3ccccc13)SC2`, 5.81 µM; that for `COc1ccc2cc3cc(C(=O)Nc4ccc5c(c4)OCO5)oc3nc2c1`, 4.64 µM.

`COc1c(F)c(F)c(C(=O)Nc2ccc(N3CCN(Cc4ccccc4)CC3)cc2)c(F)c1F`: the 50% effective concentration (EC50) is 10.9 µM. The result for `CNC(=O)c1ccc(-c2sc3nc(N4CCOCC4)c4c(c3c2N)CCCC4)o1` reads 10.5 µM; that for `CN1CCN(c2ccccc2NC(=O)c2cccc(OCc3ccccc3)c2)CC1`, 10.8 µM; that for `Oc1ccccc1NCC(O)Cn1ccc2ccccc21` (stereo not drawn), 8.76 µM.

Take `COc1ccc(Cl)cc1N1CCN(CCNC(=O)Nc2ccccc2C)CC1`: the EC50 is 5.83 µM.

As to `CC(C)C1Cc2c(sc3[nH]c(=S)n(Cc4ccccc4)c(=O)c23)CO1` (stereo not drawn), the EC50 is 3.05 µM. The result for `CCC(=O)OCCNc1cc(Sc2nc3ccccc3s2)c2nonc2c1[N+](=O)[O-]` reads 14.5 µM; that for `CCn1c2c(c3cc(Br)ccc31)CCC/C2=N\O`, 15.2 µM.

For the compound `Cc1ccc(N=Nc2c(C)[nH][nH]c2=O)c(C)c1`, the EC50 was 7.59 µM.

Consider `CCN1CCN(c2cc(C)c3cc(NC(=O)c4ccc(OC)c(OC)c4)ccc3n2)CC1`, for which the half-maximal effective concentration (EC50) is 13.6 µM. The result for `Cc1ccc(C(C)C)c(OCC(=O)Nc2ccc3c(c2)nc(CN2CCCC2)n3C)c1` reads 14.6 µM; that for `Cc1ccc(Cn2nc(C)c(NC(=O)c3cc(-c4ccc5c(c4)OCO5)on3)c2C)cc1`, 10.2 µM. The result for `O=C(C#Cc1cccc([N+](=O)[O-])c1)c1ccccc1` reads 20.3 µM. The result for `CCCOC(=O)c1ccc(Oc2c(-c3ccc(OC)cc3O)n[nH]c2C)cc1` reads 9.48 µM. As for `CCOC(=O)c1cnc(-n2nc(C)cc2C)nc1NC1CCCCC1`, the 50% effective concentration (EC50) is 0.27 µM.

For the compound `O=C1C=C(c2ccc(Cl)cc2)C(=O)N1Nc1ccccc1`, the EC50 is 10.7 µM.

For the compound `COc1ccc(C2Oc3ccccc3C3=C2C(c2cccs2)n2ncnc2N3)cc1` (stereo not drawn), the concentration giving a half-maximal response (EC50) is 16.3 µM. The result for `CCN(CC(O)Cn1c2ccccc2c2ccccc21)S(=O)(=O)c1ccc(C)cc1` (stereo not drawn) reads 11.5 µM; that for `Cc1cc(C)n(-c2nc(NCCCO)c3c4c(sc3n2)CCCC4)n1`, 2.41 µM; that for `CC(=O)SC(C[N+](=O)[O-])c1cn(C(C)=O)c2ccccc12` (stereo not drawn), 6.72 µM. The result for `CCc1ccc(-c2nc(CN3CCC(C(=O)N4CCN(c5ccccn5)CC4)CC3)c(C)o2)cc1` reads 14.2 µM; that for `CS(=O)(=O)c1nc(-c2cccs2)cc(C(F)(F)F)n1`, 6.11 µM.

In the case of `COc1ccc(NC(=O)/C(Cl)=C(/Cl)S(=O)(=O)Cc2ccccc2)cn1`, the EC50 was 4.48 µM. For the compound `O=C(/C=C/c1ccc(Cl)cc1)c1cccnc1`, the concentration for a half-maximal effect (EC50) is 17.2 µM. For `N#C/C(=C/c1ccc(N2CCCCCC2)o1)c1ccc(Cl)cc1`, the half-maximal effective concentration (EC50) is 18.3 µM. The result for `COc1ccc(CN=C(C)c2c(C(F)(F)F)[nH]n(-c3nc4ccccc4s3)c2=O)cc1` reads 5.87 µM; that for `Cc1oc(-c2ccc(Cl)cc2)nc1CN1CCC(C(=O)N2CCN(Cc3ccccc3)CC2)CC1`, 8.43 µM. The result for `CC(C)OCCCN1C(=O)c2[nH]nc(-c3ccccc3O)c2C1c1cccc(Cl)c1` (stereo not drawn) reads 15.7 µM. In the case of `CCCc1ccc(-c2cc(NC(=O)CSc3n[nH]c(N)n3)n(-c3ccccc3)n2)cc1`, the EC50 was 8.38 µM. As for `CN(C)c1ccc(-c2nn3c(-c4ccc(Cl)cc4Cl)nnc3s2)cc1`, the EC50 was 14.8 µM. The result for `COc1ccccc1-c1cc(C(=O)Nc2cc(C)n(Cc3ccc(Cl)cc3)n2)no1` reads 5.84 µM.

Regarding `N#CC(c1ccccc1)c1ccc2c(C(F)(F)F)cc(C(F)(F)F)nc2n1` (stereo not drawn), the 50% effective concentration (EC50) was 16.7 µM. For the compound `O=C1c2[nH]nc(-c3ccccc3O)c2C(c2cccc(Cl)c2)N1Cc1ccco1` (stereo not drawn), the EC50 is 11 µM.

Consider `Cc1cc(C)cc(OC(=O)CS(=O)c2ccc(C(F)(F)F)cc2[N+](=O)[O-])c1` (stereo not drawn), for which the 50% effective concentration (EC50) was 18.7 µM. The result for `OCCNc1nc2ccccc2n1-c1ncnc2sc3c(c12)CCC3` reads 11.4 µM; that for `C=CCn1c(SCC(=O)c2c(N)n(CCC)c(=O)n(C)c2=O)nc2sc(CC)cc2c1=O`, 14.9 µM. The result for `CCn1c(=O)cc(C(=O)OC)sc1=Nc1ccc(F)c(F)c1` reads 11.7 µM.

In the case of `COc1cc2nc(N3CCN(C(=O)c4ccco4)CC3)nc(N)c2cc1OC`, the EC50 is 11.2 µM. With `O=C1CC(c2ccco2)Cc2nc(Nc3nc(-c4ccccc4)c4ccccc4n3)ncc21` (stereo not drawn), the EC50 is 7.44 µM.

For the compound `COC(=O)c1c(C)n(-c2ccc(OC)cc2)c2ccc(O)cc12`, the 50% effective concentration (EC50) was 8.97 µM. The result for `O=C(Nc1ccc(Cl)c(Cl)c1)C1=Cc2ccccc2OC1` reads 7.93 µM. The result for `Cc1cccc(NC(=O)c2cc(NC(=O)c3ccco3)ccc2N2CCCCC2)c1` reads 13.3 µM; that for `Cc1ccc(C(=O)c2c(C)oc3c2C(=O)C(=O)c2ccccc2-3)cc1`, 20 µM. The result for `OC(C#Cc1ccccn1)c1cccs1` (stereo not drawn) reads 4.29 µM; that for `Oc1ccccc1-c1cc(-c2ccccc2Cl)[nH]n1`, 12.5 µM. As to `O=C(COC(=O)c1cccnc1Nc1cccc(C(F)(F)F)c1)NCc1ccc2c(c1)OCO2`, the concentration giving a half-maximal response (EC50) was 13.5 µM. For `CC(=O)n1cc(-c2ccncc2)c2ccccc21`, the EC50 is > 10 µM (inactive).

As for `COc1cc(N=c2ssnc2Cl)c(OC)cc1Cl`, the EC50 is 20.9 µM. The result for `CCCc1nc(SCC(=O)N2CCC(Cc3ccccc3)CC2)c2c(=O)n(C)c(=O)n(C)c2n1` reads 10.5 µM; that for `Cc1ccc2[nH]c(=O)c(C3C(C#N)=C(N)Oc4c3ccc3cccnc43)cc2c1` (stereo not drawn), 9.52 µM; that for `c1ccc(CC2CCN(C3=Nc4cccc5cccc3c45)CC2)cc1`, 3.02 µM. Turning to `Cc1cc(C)n(CC(O)Cn2c3ccc(Br)cc3c3cc(Br)ccc32)c(=O)n1` (stereo not drawn), the half-maximal effective concentration (EC50) is 10.7 µM. The result for `Nc1c(C(=O)NCc2ccc(F)cc2)c2nc3ccccc3nc2n1CCCN1CCOCC1` reads 10.4 µM. With `CC(C)c1nnc(NC(=O)CCS(=O)(=O)c2nc(-c3cccs3)cc(C(F)(F)F)n2)s1`, the concentration for a half-maximal effect (EC50) was 9.9 µM.

As for `COc1ccc(NC(=O)c2cc3n(n2)C(C(F)(F)F)CC(c2ccc(OC)cc2)N3)cc1` (stereo not drawn), the EC50 is 9.91 µM. The result for `CCn1c(SCC(N)=O)nnc1-c1ccc2[nH]c(C)c(C)c2c1` reads > 10 µM (inactive); that for `Cn1c(=O)c2c(nc(Oc3ccc4c(c3)OCO4)n2Cc2ccc(Cl)cc2)n(C)c1=O`, 5.33 µM; that for `Cn1c(=O)n(C)c2cc(C(=O)Nc3ccc4c(c3)OCO4)ccc21`, 11.6 µM.

With `Nc1nc(Nc2cccc3ccccc23)nc(C2CCCC2=O)n1` (stereo not drawn), the half-maximal effective concentration (EC50) is 11.4 µM.

Consider `COc1ccccc1N1C(=O)N(C(C)=O)C2C1Nc1ccccc1N2C` (stereo not drawn), for which the concentration giving a half-maximal response (EC50) was 6.17 µM. As to `O=C(COc1ccc(Cl)cc1)Nc1ccccc1C(=O)NCc1ccco1`, the half-maximal effective concentration (EC50) was 16.4 µM. For the compound `Cc1cc(/C=C2\C(=N)N3C(SCc4ccccc4)=NSC3=NC2=O)c(C)n1Cc1ccccc1`, the EC50 was 5.4 µM.

`COC(=O)C(CC(=O)c1ccc(Br)cc1)n1ccnc1` (stereo not drawn): the half-maximal effective concentration (EC50) was 9.3 µM.

For `C=CCOC(=O)C1=C(C)NC(SCC(=O)Nc2ccc(C)c(Cl)c2)=C(C#N)C1c1ccco1` (stereo not drawn), the concentration giving a half-maximal response (EC50) was 20.1 µM. The result for `CC(C)=CCC/C(C)=C/CCC(C)NCCN1CCNCC1` (stereo not drawn) reads 14.6 µM; that for `Cc1nc(Nc2ccc3c(c2)OCCO3)c2nnn(Cc3ccccc3Cl)c2n1`, 7.13 µM. The result for `COc1cccc2sc(Nc3nnc(-c4ccc(F)cc4)o3)nc12` reads 0.963 µM; that for `O=C(Nc1nnc(-c2ccc3c(c2)OCCO3)o1)c1ccc(Cc2ccccc2)cc1`, 4.76 µM; that for `CC(C)CNC(=O)c1coc(=O)c(Br)c1`, > 10 µM (inactive). The result for `Cc1cccc(Nc2nc(NCc3ccco3)nc(N3CCOCC3)n2)c1` reads 2.15 µM.

In the case of `Cc1cc(C)n(-c2nc(NCCC(C)C)c3c4c(sc3n2)COC(C)(C)C4)n1`, the EC50 is 14.5 µM. The result for `Nc1nc(NC(=O)c2cccc(S(=O)(=O)N3CCCCCC3)c2)nc(-c2ccccc2)n1` reads 12.8 µM; that for `N#CC1=C(N)Oc2cc(Nc3ccccc3)ccc2C1c1ccncc1` (stereo not drawn), 1.32 µM; that for `Cc1ccc2c(c1)[nH]c1c(N3CCN(Cc4ccccc4)CC3)ncnc12`, 7.57 µM. The result for `COc1cc(/C=C(/C(=O)c2cccs2)c2nc3ccccc3[nH]2)cc(OC)c1O` reads 1.99 µM; that for `Cc1ccc(S(=O)(=O)N2CCCN(S(=O)(=O)c3ccc(C(F)(F)F)cc3)CC2)cc1`, 7.11 µM; that for `CCN1CCN(c2ncc(C(=O)Nc3cc(Cl)c(OC)cc3OC)c3ccccc23)CC1`, 14.2 µM. The result for `CCOc1ccc(Nc2oc(-c3ccc(Cl)cc3)nc2C#N)cc1` reads > 10 µM (inactive); that for `COC(=O)Nc1ccc(S(=O)(=O)N2c3ccccc3CCC2C)cc1` (stereo not drawn), 9.54 µM. In the case of `CN1CCN(CCCN2c3ccccc3Sc3ccc(C(F)(F)F)cc32)CC1`, the EC50 is 6.57 µM.
